From ChEMBL document CHEMBL1127795, “Small-molecule immunostimulants. Synthesis and activity of 7,8-disubstituted guanosines and structurally related compounds” (1994) come the findings set out here.

Where “and” joins values, the source holds several entries; their conditions need not be identical. Equal entries are not always repeated.

The species entered for assay [1] is Mus musculus. As to the kind of experiment: Tested to augment the antibody response of B cells to sheep red blood cell (SRBC) challenge (adjuvanticity); Neg indicates a response lower than vehicle control. Type of assay: functional, cell-based. An outline of the steps:
(§1)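 CBA/CaJ spleen cells depleted of T cells with anti-T cell monoclonal antibody (1:1000, 30 min, 4 °C) then complement (37 °C, 45 min). Cultured ± 0.1% SRBC antigen in serum-containing medium with compound from zero to 10⁻³ M for 4 d. Plaque-forming cells counted in agarose with guinea pig complement. ED50 and maximal response relative to a concurrent standard.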

The subject of assay [2] is YAC-1. Put plainly: Percent of maximum response was tested for its ability to stimulate the natural killer response in murine in vitro cell assays. The format is functional, Mus musculus.
Assay [3] is filed under the species Mus musculus. Put plainly: Percent of maximum response was tested to augment the antibody response of B cells to sheep red blood cell challenge. The format is functional. Summed up: as §1
For assay [4], the species on record is Mus musculus. As to the kind of experiment: Percent of maximum response was tested for its ability to act as B-cell mitogens (mitogenicity). The format is functional. Summed up:
(§2)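 CBA/CaJ mouse spleen cells (1 × 10⁵/0.2 mL) exposed to graded compound concentrations, dissolved in water or DMSO and diluted in medium, for 24 h. [³H]thymidine then added for a further 24 h; incorporation by scintillation counting. ED50 and maximal response expressed relative to a concurrently run standard (loxoribine in most cases).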

For assay [5], the species on record is Mus musculus. Put plainly: Effective dose for its ability to act as B-cell mitogens (mitogenicity); Neg indicates a response lower than vehicle control. Type of assay: functional. Summed up: as §2
The subject of assay [6] is YAC-1. As to the kind of experiment: Stimulation of natural killer (NK) response in Yac-1 cell line (mouse, lymphoma); Neg indicates a response lower than vehicle control. Type of assay: functional, cell-based.
In assay [7] the test system is YAC-1. As to the kind of experiment: Stimulation of natural killer (NK) response in Yac-1 cell line (mouse, lymphoma). Type of assay: functional. The settings on record: read-out: ED50 (the source's name).
The subject of assay [8] is Mus musculus. As to the kind of experiment: In vivo natural killer cell response in splenocytes of mice injected with 2 mg subcutaneous dose. % lysis of YAC-1 cells at effector: target ratio of 200:1. Type of assay: functional. Summed up: (§3)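 Mice dosed subcutaneously with 2 mg compound, with sesame oil as the vehicle control. Splenocytes were harvested 48 h after dosing and assayed in a 4-h ⁵¹Cr-release test against 5 × 10⁴ labelled YAC-1 cells at four effector:target ratios. Results are mean % lysis ± one standard deviation, 3–5 mice per group.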

The test system of assay [9] is Mus musculus. Put plainly: In vivo natural killer cell response in splenocytes of mice injected with 2 mg subcutaneous dose. % lysis of YAC-1 cells at effector: target ratio of 100:1. The format is functional. Summed up:
as §3

The species entered for assay [10] is Mus musculus. As to the kind of experiment: Ability to act as B-cell mitogens. The settings on record: read-out: ED50 (the source's name). The format is functional. Summed up: as §2
The subject of assay [11] is Mus musculus. As to the kind of experiment: In vivo natural killer cell response in splenocytes of mice injected with 2 mg subcutaneous dose. % lysis of YAC-1 cells at effector: target ratio of 50:1. The format is functional. An outline of the steps:
as §3

The species named for assay [12] is Mus musculus. As to the kind of experiment: Augment antibody response of B cells to sheep red blood cell (SRBC) challenge (adjuvanticity). The format is functional. The settings on record: read-out: ED50 (the source's name). Summed up:
as §1

Assay [13] is filed under the species Mus musculus. Put plainly: Effective dose was tested for its ability to act as B-cell mitogens (mitogenicity). The format is functional. The note with it: read-out: ED50 (the source's name). An outline of the steps: as §2

As for `C=CCn1c(=O)n([C@@H]2O[C@H](CO)[C@H]3OC(C)(CCC(=O)NC)O[C@H]32)c2nc(N)nc(O)c21` (stereo not given in full), the ED50 result in the assay listed under Mus musculus [1], in the assay filed under Mus musculus [5] and in the assay on YAC-1 [6] was “Negative” throughout. Moreover, the Max response in the assay on YAC-1 [2] is recorded as 0%; in the assay listed under Mus musculus [3] it was 9%; in the assay filed under Mus musculus [4] it was 0%.

As to `Nc1nc(O)c2c(n1)n(C1OC(CO)[C@@H](O)[C@H]1O)c(=O)n2Cc1ccc([N+](=O)[O-])cc1` (stereo not given in full), the EC50 was found to be 48 µM in the assay with YAC-1 [7], 50 µM in the assay listed under Mus musculus [10] and 40 µM in the assay filed under Mus musculus [12]. The figures for the Max response with YAC-1 [2], in the assay listed under Mus musculus [3] and in the assay listed under Mus musculus [4] were 50%, 147% and 16%, respectively. Further, the Ratio with Mus musculus [8] was 27.4 and 9.9; in the assay on Mus musculus [9] it was 20.7; in the assay with Mus musculus [11], 15.8.

On to `Nc1nc(O)c2nc(S)n([C@H]3O[C@H](CO)[C@@H](O)[C@H]3O)c2n1`, for which the ED50 result in the assay listed under Mus musculus [1], in the assay listed under Mus musculus [5] and in the assay with YAC-1 [6] was “Negative” throughout. The figures for the Max response with YAC-1 [2], in the assay listed under Mus musculus [3] and in the assay listed under Mus musculus [4] were 0%, 8% and 6%, respectively.

Consider `CCCn1c(=O)n(C2CCC(CO)O2)c2nc(NC(=O)C(C)(C)C)nc(O)c21` (stereo not given), for which the ED50 result in the assay filed under Mus musculus [1], in the assay listed under Mus musculus [5] and in the assay with YAC-1 [6] was “Negative” in each case. In addition, the values for the Max response in the assay on YAC-1 [2], in the assay listed under Mus musculus [3] and in the assay filed under Mus musculus [4] were 0%, 19% and 4%, respectively.

`Cc1nc2nc3c(c(O)n2n1)n(CCN1CCCCC1)c(=O)n3C1OC(CO)[C@@H](O)[C@H]1O` (stereo not given in full): the ED50 result in the assay filed under Mus musculus [1], in the assay listed under Mus musculus [5] and in the assay on YAC-1 [6] was “Negative” in each case. Further, the Max response in the assay with YAC-1 [2] was 0%; in the assay filed under Mus musculus [3], 1%; in the assay filed under Mus musculus [4], 0.1%.

Take `Cn1c(=O)n2c3c1c(=O)nc(N)n3CC1OC2[C@H](O)C1O` (single isomer, unassigned): the ED50 entry in the assay filed under Mus musculus [1], in the assay listed under Mus musculus [5] and in the assay with YAC-1 [6] was “Negative” throughout. Further, the Max response in the assay with YAC-1 [2] was 6%; in the assay filed under Mus musculus [3], 9%; in the assay listed under Mus musculus [4], 0%.

For the compound `C=CCn1c(=O)n(C2C[C@H](O)C(CO)O2)c2nc(N)nc(O)c21` (stereo not given in full), the EC50 in the assay on YAC-1 [7] turned out to be 100 µM; in the assay listed under Mus musculus [13], 134 µM; in the assay listed under Mus musculus [12] it was 30 µM. Besides, the results for the Max response with YAC-1 [2], in the assay filed under Mus musculus [3] and in the assay listed under Mus musculus [4] were 75%, 99% and 131%, respectively.
